Test results from ChEMBL document CHEMBL3414496, “Synthesis and biological evaluation of novel 2-heteroarylimino-1,3-thiazolidin-4-ones as potential anti-tumor agents” (Eur J Med Chem, 2015).
pIC50: −log10 of the molar value. The source made the active and inactive calls. The rule behind the calls is not given here.

How the values were obtained:
[1] = Cytotoxicity against human HCT116 cells after 72 hrs by MTT assay; assay type: functional, cell-based; details: HCT-116, 72 h
How it was run: (§1)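 Cells seeded at 10^4/well, exposed 24 h later to graded concentrations (0.01–100 µM) for 72 h at 37°C; MTT 0.5 mg/ml for 2 h, formazan dissolved in DMSO, absorbance at 570 nm. […] Colon lines in DMEM, breast lines in RPMI, both with 10% FCS.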

HT-29 [2] = experiment: Induction of cell cycle arrest in human HT-29 cells assessed as accumulation at subG1 phase at 0.5 to 10 uM by propidium iodide staining based flow cytometry; assay type: functional
HT-29 [3] = experiment: Cytotoxicity against human HT-29 cells after 72 hrs by MTT assay; assay type: functional, cell-based; details: HT-29, 72 h; how it was run: as §1
SW-620 = experiment: Cytotoxicity against human SW620 cells after 72 hrs by MTT assay; assay type: functional, cell-based; details: SW-620, 72 h; how it was run: as §1
HT-29 [4] = experiment: Induction of cell cycle arrest in human HT-29 cells assessed as increase in accumulation at S phase at 0.5 to 10 uM by propidium iodide staining based flow cytometry; assay type: functional
MCF7 = experiment: Cytotoxicity against human MCF7 cells after 72 hrs by MTT assay; assay type: functional, cell-based; details: MCF7, 72 h; how it was run: as §1
MDA-MB-231 = experiment: Cytotoxicity against human MDA-MB-231 cells after 72 hrs by MTT assay; assay type: functional, cell-based; details: MDA-MB-231, 72 h; how it was run: as §1
HT-29 [5] = experiment: Growth inhibition of human HT-29 cells at cytotoxic IC50 level after 3 days by trypan blue dye exclusion assay; assay type: functional
How it was run: (§2)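 HT29 cells treated 48 h after seeding, dosed daily with daily medium change over three days; drug diluted in DMSO, controls 0.1% (v/v) DMSO. Cells trypsinized, mixed 1:1 with 0.04% trypan blue, live cells counted by hematimeter. Reported as mitotic index (treated/DMSO count); triplicates from two independent experiments.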

HT-29 [6] = experiment: Growth inhibition of human HT-29 cells at 0.5 to 10 uM after 3 days by trypan blue dye exclusion assay; assay type: functional; how it was run: as §2
HT-29 [7] = experiment: Induction of cell cycle arrest in human HT-29 cells assessed as increase in accumulation at G0/G1 phase at 0.5 to 10 uM by propidium iodide staining based flow cytometry; assay type: functional
HT-29 [8] = experiment: Growth inhibition of human HT-29 cells at 10 uM after 3 days by trypan blue dye exclusion assay; assay type: functional; details: HT-29, 72 h, read-out: GI; how it was run: as §2

Structure (SMILES) | pIC50 [1] | Activity (HT-29 [2]) | pIC50 (HT-29 [3]) | pIC50 (SW-620) | Activity (HT-29 [4]) | pIC50 (MCF7) | pIC50 (MDA-MB-231) | growth inhibition (GI) (HT-29 [5]) [%] | growth inhibition (GI) (HT-29 [6]) [%] | Activity (HT-29 [7]) | inhibition of growth at 10 µM (HT-29 [8]) [%]
O=C1N/C(=N/c2csc(-c3ccc(Cl)cc3)c2)S/C1=C\c1ccccc1 | 4.95 | inactive | 4.98 | < 4.30 | Active | < 4.30 | 4.74 |  |  |  | 
COc1ccc(-c2cc(/N=C3/NC(=O)CS3)cs2)cc1 | < 4.30 |  | < 4.30 | < 4.30 |  | < 4.30 | < 4.30 |  |  |  | 
COc1ccc(N2C(=O)CS/C2=N\c2csc(-c3ccc(Cl)cc3)c2)cc1OC | 4.30 |  | 4.85 | < 4.30 |  | 4.73 | 4.33 |  |  |  | 
O=C1CS/C(=N\c2csc(-c3cccc4ccccc34)c2)N1 | < 4.30 |  | < 4.30 | < 4.30 |  | < 4.30 | < 4.30 |  |  |  | 
O=C1CS/C(=N\c2csc(-c3ccc(Cl)cc3)c2)N1c1ccc(Cl)cc1 |  |  | 4.44 | < 4.30 |  | < 4.30 |  |  |  |  | 
Cc1ccc(-c2cc(/N=C3/NC(=O)CS3)cs2)cc1 | < 4.30 |  | < 4.30 | < 4.30 |  | < 4.30 | < 4.30 |  |  |  | 
O=C1CS/C(=N\c2nc(-c3ccc(Cl)cc3)cs2)N1 | 4.62 |  | 5.05 | < 4.30 |  | < 4.30 | < 4.30 |  |  |  | 
O=C1N/C(=N/c2csc(-c3ccc(Cl)cc3)c2)S/C1=C\c1ccc(Cl)cc1 | 4.94 |  | 5.55 | 5.34 |  | 5.17 | 5.19 | 25 |  |  | 
O=C1N/C(=N/c2csc(-c3ccc(Cl)cc3)c2)S/C1=C\c1ccc2ccccc2c1 | 5.52 |  | 5.43 | < 4.30 |  | 5.92 | 5.74 | 50 |  |  | 
O=C1N/C(=N/c2csc(-c3ccc(Cl)cc3)c2)S/C1=C\c1ccc(F)cc1 | 5.13 |  | 5.39 | 5.06 |  | < 4.30 |  | 25 |  |  | 
O=C1N/C(=N/c2csc(-c3ccc(Cl)cc3)c2)S/C1=C\c1ccc(Br)cc1 | 5.48 | inactive | 5.70 | 6.15 | Active | 5.60 | 5.46 | 25 |  |  | 
O=C1N/C(=N/c2csc(-c3ccc(Cl)cc3)c2)S/C1=C\c1ccc(O)cc1 |  |  | < 4.30 |  |  | < 4.30 |  |  |  |  | 
O=C1CS/C(=N\c2csc(-c3ccc(Cl)cc3)c2)N1 | < 4.30 |  | 4.77 | < 4.30 |  | < 4.30 | < 4.30 |  |  |  | 
O=C1N/C(=N/c2nc(-c3ccc(Cl)cc3)cs2)S/C1=C\c1ccc2ccccc2c1 | 5.92 |  | 5.74 | 4.69 |  | 6.52 | 6.05 | <25 | <5 |  | 
O=C1CS/C(=N\c2csc(-c3ccccc3)c2)N1 | < 4.30 |  | < 4.30 | < 4.30 |  | < 4.30 | < 4.30 |  |  |  | 
COc1ccc(-c2cc(/N=C3\SCC(=O)N3c3cccc(OC)c3)cs2)cc1 | 5.57 | inactive | 4.93 | 5.46 |  | 5.72 | 5.57 | 50 |  | Active | 
COc1cccc(N2C(=O)CS/C2=N\c2csc(-c3ccc(Cl)cc3)c2)c1 | < 4.30 |  | 4.61 | 4.48 |  | < 4.30 | < 4.30 |  |  |  | 
CCCCCC/C=C1\S/C(=N\c2csc(-c3ccc(Cl)cc3)c2)NC1=O |  |  | 4.47 |  |  | < 4.30 |  |  |  |  | 
O=C1N/C(=N/c2nc(-c3ccc(Cl)cc3)cs2)S/C1=C\c1ccc(F)cc1 | 5.12 |  | 5.54 | < 4.30 |  | < 4.30 | < 4.30 |  |  |  | 
COc1cccc(N2C(=O)CS/C2=N\c2csc(-c3ccccc3)c2)c1 |  |  | 4.42 |  |  |  |  |  |  |  | 
O=C1CS/C(=N\c2csc(-c3ccc(Cl)cc3)c2)N1c1ccccc1 |  |  | 4.38 |  |  | < 4.30 |  |  |  |  | 
CN(C)c1ccc(N2C(=O)CS/C2=N\c2csc(-c3ccc(Cl)cc3)c2)cc1 |  |  | 4.53 |  |  | < 4.30 |  |  |  |  | 
Cc1ccc(N2C(=O)CS/C2=N\c2csc(-c3ccc(Cl)cc3)c2)cc1 |  |  | 4.54 | < 4.30 |  | < 4.30 |  |  |  |  | 
COc1cccc(N2C(=O)CS/C2=N\c2csc(-c3cccc4ccccc34)c2)c1 |  |  | < 4.30 |  |  | < 4.30 |  |  |  |  | 
COc1cccc(N2C(=O)CS/C2=N\c2csc(-c3ccc(C)cc3)c2)c1 | 4.39 |  | < 4.30 | < 4.30 |  | < 4.30 | < 4.30 |  |  |  | 
O=C1CS/C(=N\c2c[se]c(-c3ccc(Cl)cc3)c2)N1 |  |  | < 4.30 | < 4.30 |  | < 4.30 |  |  |  |  | 
Cc1ccc(/C=C2\S/C(=N\c3nc(-c4ccc(Cl)cc4)cs3)NC2=O)cc1 | 6.30 |  | 6.30 | 6.05 |  | 6.40 | 6.10 | <25 |  |  | 40
O=C1N/C(=N/c2csc(-c3ccc(Cl)cc3)c2)S/C1=C\c1ccccn1 | 4.67 | inactive | 4.94 | < 4.30 | Active | 4.52 | 4.96 | 40 |  |  | 
CC(C)(C)c1cc(/N=C2/NC(=O)CS2)cs1 | < 4.30 |  | < 4.30 | < 4.30 |  | < 4.30 | < 4.30 |  |  |  | 
O=C1CS/C(=N\c2csc(-c3ccc(Cl)cc3)c2)N1c1cccc2ccccc12 |  |  | < 4.30 | 4.71 |  | < 4.30 |  |  |  |  | 
